In ChEMBL document CHEMBL5329176, “Design, synthesis, and biological evaluation of novel pyrimidin-2-amine derivatives as potent PLK4 inhibitors” (RSC Med Chem, 2023):
pIC50: −log10 of the molar value. Each block holds one molecule with its values, some of them ahead of it.

Key:
[1] = target: T1, Serine/threonine-protein kinase PLK4 (Homo sapiens, UniProt O00444); assay: Inhibition of human recombinant PLK4 incubated for 1 hrs by LanthaScreen Eu kinase FRET assay
T1 sequence (O00444 whole entry): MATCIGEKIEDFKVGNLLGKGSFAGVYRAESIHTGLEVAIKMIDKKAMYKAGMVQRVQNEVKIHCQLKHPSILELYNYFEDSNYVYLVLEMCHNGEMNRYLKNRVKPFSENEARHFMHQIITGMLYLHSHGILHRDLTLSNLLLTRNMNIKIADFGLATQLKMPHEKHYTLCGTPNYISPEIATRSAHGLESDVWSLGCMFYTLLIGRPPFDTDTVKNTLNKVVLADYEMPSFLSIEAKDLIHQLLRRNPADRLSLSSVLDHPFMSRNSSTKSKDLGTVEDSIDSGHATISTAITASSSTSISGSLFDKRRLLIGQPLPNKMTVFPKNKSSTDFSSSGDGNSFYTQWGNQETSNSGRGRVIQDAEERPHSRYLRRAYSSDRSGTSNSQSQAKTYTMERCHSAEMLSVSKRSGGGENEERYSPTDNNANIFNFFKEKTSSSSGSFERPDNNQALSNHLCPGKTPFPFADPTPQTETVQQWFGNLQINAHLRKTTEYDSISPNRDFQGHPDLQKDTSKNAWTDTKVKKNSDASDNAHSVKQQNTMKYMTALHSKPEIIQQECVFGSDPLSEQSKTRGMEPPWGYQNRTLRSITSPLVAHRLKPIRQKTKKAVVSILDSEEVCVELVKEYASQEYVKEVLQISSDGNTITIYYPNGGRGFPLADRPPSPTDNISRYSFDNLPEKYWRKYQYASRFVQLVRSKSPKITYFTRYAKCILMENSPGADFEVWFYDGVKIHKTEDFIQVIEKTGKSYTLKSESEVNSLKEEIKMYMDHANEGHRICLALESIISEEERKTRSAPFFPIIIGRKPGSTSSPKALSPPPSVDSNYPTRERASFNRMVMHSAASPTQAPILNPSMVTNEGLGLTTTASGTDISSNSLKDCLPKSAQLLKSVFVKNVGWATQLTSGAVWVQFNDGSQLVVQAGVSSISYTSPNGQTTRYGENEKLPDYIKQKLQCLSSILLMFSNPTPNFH

BT-474 = assay: Antiproliferative activity against human BT-474 cells assessed as cell growth inhibition incubated for 5 days by MTT assay; assay type: functional, cell-based; conditions: BT-474, 120 h
MCF7 = assay: Antiproliferative activity against human MCF7 cells assessed as cell growth inhibition incubated for 5 days by MTT assay; assay type: functional, cell-based; conditions: MCF7, 120 h
[2] = Metabolic stability in human liver microsomes assessed as parent compound remaining in presence of NADPH as co-foctor and measured after 60 mins by LC-MS/MS analysis; assay type: ADME, Microsome; conditions: read-out: Stability
[3] = Metabolic stability in human liver microsomes assessed as half life in presence of NADPH as co-foctor incubated for 60 mins by LC-MS/MS analysis; assay type: ADME, Microsome
[4] = Metabolic stability in human liver microsomes assessed as intrinsic clearance in presence of NADPH as co-foctor incubated for 60 mins by LC-MS/MS analysis; assay type: ADME, Microsome; conditions: read-out: CLH
MDA-MB-231 = assay: Antiproliferative activity against human MDA-MB-231 cells assessed as cell growth inhibition incubated for 5 days by MTT assay; assay type: functional, cell-based; conditions: MDA-MB-231, 120 h
[5] = Metabolic stability in human liver microsomes assessed as parent compound remaining in absence of NADPH as co-foctor and measured after 60 mins by LC-MS/MS analysis; assay type: ADME, Microsome; conditions: read-out: Stability
CYP2C19 = CYP2C19 (Homo sapiens, UniProt P33261); assay: Inhibition of CYP2C19 in human liver microsomes at 10 uM preincubated for 10 mins followed by NADPH cofactor addition and measured after 10 mins by LC-MS/MS analysis; assay type: ADME, Microsome; conditions: time 20 min
Sequence of CYP2C19 (P33261 whole entry, canonical isoform): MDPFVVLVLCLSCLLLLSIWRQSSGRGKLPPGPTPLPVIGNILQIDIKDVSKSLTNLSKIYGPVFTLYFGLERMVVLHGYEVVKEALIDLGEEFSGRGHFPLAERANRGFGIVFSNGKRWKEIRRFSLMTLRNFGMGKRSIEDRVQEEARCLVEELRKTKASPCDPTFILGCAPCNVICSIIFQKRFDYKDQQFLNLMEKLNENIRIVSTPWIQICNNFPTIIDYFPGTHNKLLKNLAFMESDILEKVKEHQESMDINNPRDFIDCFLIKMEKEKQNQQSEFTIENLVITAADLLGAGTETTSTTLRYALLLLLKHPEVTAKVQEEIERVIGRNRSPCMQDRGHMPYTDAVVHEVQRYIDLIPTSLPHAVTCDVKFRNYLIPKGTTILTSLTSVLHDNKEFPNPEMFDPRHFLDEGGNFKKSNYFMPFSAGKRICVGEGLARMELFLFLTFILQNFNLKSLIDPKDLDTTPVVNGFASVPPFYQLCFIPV
How it was run: (§1)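 Human liver microsome (HLM) incubation with isoform-specific substrate solutions. Test compound was added from a 100× working solution. Mixture was pre-warmed about 10 min at 37 °C, then NADPH cofactor was added and incubated 10 min at 37 °C. The reaction was stopped with cold stop solution, centrifuged at 4000 rpm for 20 min, and the supernatant was diluted and analysed by LC–MS/MS.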

CYP2D6 = CYP2D6 (Homo sapiens, UniProt P10635); assay: Inhibition of CYP2D6 in human liver microsomes at 10 uM preincubated for 10 mins followed by NADPH cofactor addition and measured after 10 mins by LC-MS/MS analysis; assay type: ADME, Microsome; conditions: time 20 min; how it was run: as §1
Sequence of CYP2D6 (P10635 whole entry): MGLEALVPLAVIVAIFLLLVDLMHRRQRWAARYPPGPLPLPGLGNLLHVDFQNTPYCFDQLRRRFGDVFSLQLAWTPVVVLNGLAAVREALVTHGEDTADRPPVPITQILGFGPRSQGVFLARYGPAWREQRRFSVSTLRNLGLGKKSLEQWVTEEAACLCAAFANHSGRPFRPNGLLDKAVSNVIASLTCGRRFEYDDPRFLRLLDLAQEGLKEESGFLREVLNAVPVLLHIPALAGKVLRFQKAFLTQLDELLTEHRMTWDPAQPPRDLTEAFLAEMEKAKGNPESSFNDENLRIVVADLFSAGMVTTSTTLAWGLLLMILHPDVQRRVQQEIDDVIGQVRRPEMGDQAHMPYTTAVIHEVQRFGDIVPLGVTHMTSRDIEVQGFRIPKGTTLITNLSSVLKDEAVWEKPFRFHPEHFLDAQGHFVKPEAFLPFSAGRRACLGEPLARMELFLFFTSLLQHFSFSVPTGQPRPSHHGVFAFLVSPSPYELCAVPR

[6] = Metabolic stability in human plasma assessed as parent compound remaining and measured after 60 mins by LC-MS/MS analysis; assay type: ADME, cell-free; conditions: read-out: Stability
How it was run: (§2)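 Pooled frozen plasma was thawed at 37 °C and centrifuged to remove clots. Compound was spiked to a final 2 μM (duplicate) and incubated at 37 °C. At 0, 10, 30, 60 and 120 min, protein was precipitated with acetonitrile stop solution containing tolbutamide and labetalol internal standards. Samples were centrifuged at 4000 rpm and 4 °C, and the supernatant was analysed by LC–MS/MS.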

[7] = Metabolic stability in human plasma assessed as parent compound remaining and measured after 0 mins by LC-MS/MS analysis; assay type: ADME, cell-free; conditions: read-out: Stability; how it was run: as §2
CYP3A4 = CYP3A4 (Homo sapiens, UniProt P08684); assay: Inhibition of CYP3A4 in human liver microsomes at 10 uM preincubated for 10 mins followed by NADPH cofactor addition and measured after 10 mins by LC-MS/MS analysis; assay type: ADME, Microsome; conditions: time 20 min; how it was run: as §1
Sequence of CYP3A4 (P08684 whole entry): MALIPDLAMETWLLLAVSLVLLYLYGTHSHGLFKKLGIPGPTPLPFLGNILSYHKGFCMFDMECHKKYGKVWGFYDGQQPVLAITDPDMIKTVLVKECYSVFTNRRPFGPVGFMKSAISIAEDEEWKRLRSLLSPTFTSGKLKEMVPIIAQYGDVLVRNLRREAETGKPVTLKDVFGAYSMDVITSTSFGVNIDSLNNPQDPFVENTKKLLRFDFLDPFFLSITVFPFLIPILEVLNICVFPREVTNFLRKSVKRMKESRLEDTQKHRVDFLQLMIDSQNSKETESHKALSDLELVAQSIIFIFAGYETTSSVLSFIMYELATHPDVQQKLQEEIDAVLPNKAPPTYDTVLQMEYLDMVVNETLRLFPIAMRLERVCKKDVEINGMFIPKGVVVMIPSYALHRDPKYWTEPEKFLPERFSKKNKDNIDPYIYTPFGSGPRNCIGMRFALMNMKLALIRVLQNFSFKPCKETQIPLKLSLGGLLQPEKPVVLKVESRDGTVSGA

CYP2C9 = CYP2C9 (Homo sapiens, UniProt P11712); assay: Inhibition of CYP2C9 in human liver microsomes at 10 uM preincubated for 10 mins followed by NADPH cofactor addition and measured after 10 mins by LC-MS/MS analysis; assay type: ADME, Microsome; conditions: time 20 min
Sequence of CYP2C9 (P11712 whole entry): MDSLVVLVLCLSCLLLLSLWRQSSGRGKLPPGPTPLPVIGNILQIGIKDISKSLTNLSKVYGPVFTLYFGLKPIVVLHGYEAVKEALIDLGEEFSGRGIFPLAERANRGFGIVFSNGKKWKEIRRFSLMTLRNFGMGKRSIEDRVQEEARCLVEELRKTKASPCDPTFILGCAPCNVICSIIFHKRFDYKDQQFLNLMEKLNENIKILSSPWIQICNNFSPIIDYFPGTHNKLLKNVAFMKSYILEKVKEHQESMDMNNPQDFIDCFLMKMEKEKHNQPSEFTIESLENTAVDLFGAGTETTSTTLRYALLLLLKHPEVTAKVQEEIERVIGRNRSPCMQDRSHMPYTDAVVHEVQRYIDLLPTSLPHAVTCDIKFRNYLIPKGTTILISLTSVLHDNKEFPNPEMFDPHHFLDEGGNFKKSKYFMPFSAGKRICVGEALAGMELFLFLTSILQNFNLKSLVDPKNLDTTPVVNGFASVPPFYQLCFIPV

[8] = Metabolic stability in human plasma assessed as parent compound remaining and measured after 120 mins by LC-MS/MS analysis; assay type: ADME, cell-free; conditions: read-out: Stability; how it was run: as §2
[9] = Metabolic stability in human plasma assessed as parent compound remaining and measured after 10 mins by LC-MS/MS analysis; assay type: ADME, cell-free; conditions: read-out: Stability; how it was run: as §2
CYP1A2 = target: T2, CYP1A2 (Homo sapiens, UniProt P05177); assay: Inhibition of CYP1A2 in human liver microsomes at 10 uM preincubated for 10 mins followed by NADPH cofactor addition and measured after 10 mins by LC-MS/MS analysis; assay type: ADME, Microsome; conditions: time 20 min; how it was run: as §1
T2 sequence (P05177 whole entry): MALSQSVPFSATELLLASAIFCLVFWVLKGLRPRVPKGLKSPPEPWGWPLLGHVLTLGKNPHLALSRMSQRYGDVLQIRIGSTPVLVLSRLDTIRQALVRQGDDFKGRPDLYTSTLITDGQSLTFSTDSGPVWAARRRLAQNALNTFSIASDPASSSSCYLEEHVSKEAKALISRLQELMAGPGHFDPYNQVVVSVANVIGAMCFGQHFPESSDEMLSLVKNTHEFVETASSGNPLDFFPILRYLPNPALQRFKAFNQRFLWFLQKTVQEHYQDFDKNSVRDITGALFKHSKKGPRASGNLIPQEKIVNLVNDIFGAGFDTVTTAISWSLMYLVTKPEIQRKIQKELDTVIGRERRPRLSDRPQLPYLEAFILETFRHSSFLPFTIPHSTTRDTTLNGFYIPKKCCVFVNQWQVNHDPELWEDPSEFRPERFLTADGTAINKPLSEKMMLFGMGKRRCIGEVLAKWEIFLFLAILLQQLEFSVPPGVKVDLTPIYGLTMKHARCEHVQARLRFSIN

[10] = Metabolic stability in human plasma assessed as half life and measured upto 120 mins by LC-MS/MS analysis; assay type: ADME, cell-free; how it was run: as §2
[11] = Metabolic stability in human plasma assessed as parent compound remaining and measured after 30 mins by LC-MS/MS analysis; assay type: ADME, cell-free; conditions: read-out: Stability; how it was run: as §2

- pIC50 [1]: 7.25
SMILES: Nc1ccc(Sc2ccnc(Nc3ccc(N4CCOCC4)cc3)n2)cc1F

- pIC50 [1]: 7.10
SMILES: Fc1cccc(Sc2ccnc(Nc3ccc(N4CCOCC4)cc3)n2)c1

- pIC50 (BT-474): < 4.70
- pIC50 (MCF7): 5.06
- pIC50 [1]: 7.77
- remaining at 1 h [2]: 48.7%
- half-life [3]: 0.972 h
- microsomal CLint [4]: 23.8 µL/min/mg
- pIC50 (MDA-MB-231): 5.29
- remaining at 1 h [5]: 94.4%
SMILES: Nc1ccc(Sc2ccnc(Nc3ccc(N4CCOCC4)cc3)n2)cc1

- pIC50 (BT-474): 5.03
- pIC50 (MCF7): 5.46
- pIC50 [1]: 7.46
- pIC50 (MDA-MB-231): 5.09
SMILES: Nc1ccc(Sc2ccnc(Nc3ccc(N4CCOCC4)cc3)n2)c(F)c1

- pIC50 [1]: 7.15
SMILES: CNc1ccc(Sc2ccnc(Nc3ccc(N4CCOCC4)cc3)n2)cc1

- pIC50 (BT-474): 4.79
- pIC50 (MCF7): 5.41
- pIC50 [1]: 7.41
- pIC50 (MDA-MB-231): 5.35
SMILES: Nc1ccc(Sc2ccnc(Nc3ccc(C(=O)N4CCOCC4)cc3)n2)cc1

- pIC50 (BT-474): 4.89
- pIC50 (MCF7): < 4.70
- pIC50 [1]: 7.35
- pIC50 (MDA-MB-231): 5.29
SMILES: Nc1ccc(Sc2ccnc(Nc3cccc(N4CCOCC4)c3)n2)cc1

- pIC50 [1]: 6.70
SMILES: Fc1ccc(Sc2ccnc(Nc3ccc(N4CCOCC4)cc3)n2)cc1

- pIC50 [1]: 5.96
SMILES: Nc1ccc(Sc2ccnc(Nc3ccc(N4CCSCC4)cc3)n2)cc1

- pIC50 [1]: 6.82
SMILES: Nc1cccc(Sc2ccnc(Nc3ccc(N4CCOCC4)cc3)n2)c1

- pIC50 [1]: 5.62
SMILES: Brc1cccc(Sc2ccnc(Nc3ccc(N4CCOCC4)cc3)n2)c1

- pIC50 [1]: 6.86
SMILES: Nc1ccc(Sc2ccnc(Nc3ccc(N4CCNCC4)cc3)n2)cc1

- pIC50 [1]: 6.66
SMILES: Brc1ccccc1Sc1ccnc(Nc2ccc(N3CCOCC3)cc2)n1

- pIC50 [1]: 5.85
SMILES: Clc1cccc(Sc2ccnc(Nc3ccc(N4CCOCC4)cc3)n2)c1

- pIC50 [1]: 6.86
SMILES: Nc1ccc(Sc2ccnc(Nc3cccc(CN4CCOCC4)c3)n2)cc1

- pIC50 [1]: 6.90
SMILES: c1cc(Sc2ccc3[nH]ncc3c2)nc(Nc2ccc(N3CCOCC3)cc2)n1

- pIC50 [1]: 6.85
SMILES: Clc1ccccc1Sc1ccnc(Nc2ccc(N3CCOCC3)cc2)n1

- pIC50 [1]: 6.28
SMILES: Nc1ccc(Sc2ccnc(Nc3ccccc3)n2)cc1

- pIC50 [1]: 6.75
SMILES: c1ccc(CNc2ccnc(Nc3ccc(N4CCOCC4)cc3)n2)cc1

- pIC50 [1]: 6.83
SMILES: Clc1ccc(Sc2ccnc(Nc3ccc(N4CCOCC4)cc3)n2)cc1

- pIC50 [1]: 6.72
SMILES: Brc1ccc(Sc2ccnc(Nc3ccc(N4CCOCC4)cc3)n2)cc1

- pIC50 [1]: 7.09
SMILES: c1ccc(Oc2ccnc(Nc3ccc(N4CCOCC4)cc3)n2)cc1

- pIC50 [1]: 6.87
SMILES: Fc1ccccc1Sc1ccnc(Nc2ccc(N3CCOCC3)cc2)n1

- pIC50 [1]: 7.24
SMILES: Nc1ccc(Sc2ccnc(Nc3ccc(NC4CCNCC4)cc3)n2)cc1

- pIC50 (BT-474): < 4.70
- pIC50 (MCF7): < 4.70
- pIC50 [1]: 7.51
- pIC50 (MDA-MB-231): 5.12
SMILES: c1ccc(Sc2ccnc(Nc3ccc(N4CCOCC4)cc3)n2)cc1

- pIC50 [1]: 6.75
SMILES: c1ccc2c(Sc3ccnc(Nc4ccc(N5CCOCC5)cc4)n3)cccc2c1

- pIC50 [1]: 7.19
SMILES: c1ccc(Nc2ccnc(Nc3ccc(N4CCOCC4)cc3)n2)cc1

- pIC50 [1]: 7.10
SMILES: Nc1ccc(Sc2ccnc(Nc3ccc(NC4CCNC4)cc3)n2)cc1 (stereo unspecified)

- pIC50 (BT-474): 5.11
- inhibition at 10 min, 10 µM (CYP2C19): 48.7%
- pIC50 (MCF7): 5.84
- inhibition at 10 min, 10 µM (CYP2D6): 8%
- remaining at 1 h [6]: 107%
- pIC50 [1]: 8.15
- remaining at 1 h [2]: 100%
- half-life [3]: > 2.42 h
- remaining at 0 h [7]: 100%
- inhibition at 10 min, 10 µM (CYP3A4): 14.4%
- inhibition at 10 min, 10 µM (CYP2C9): 42.9%
- remaining at 2 h [8]: 104%
- remaining at 10 min [9]: 105%
- inhibition at 10 min, 10 µM (CYP1A2): 33.1%
- microsomal CLint [4]: < 9.6 µL/min/mg
- pIC50 (MDA-MB-231): 5.67
- half-life [10]: > 4.82 h
- remaining at 0.5 h [11]: 114%
- remaining at 1 h [5]: 104%
SMILES: Nc1ccc(Sc2ccnc(Nc3ccc(NC4CCOCC4)cc3)n2)cc1

- pIC50 [1]: 6.53
SMILES: Nc1ccccc1Sc1ccnc(Nc2ccc(N3CCOCC3)cc2)n1

- pIC50 [1]: 6.42
SMILES: Nc1ccc(Sc2ccnc(Nc3ccc(CN4CCNCC4)cc3)n2)cc1

- pIC50 [1]: 7.19
SMILES: Nc1ccc(Sc2ccnc(Nc3ccc(CN4CCOCC4)cc3)n2)cc1

- pIC50 [1]: 6.50
SMILES: CN(C)c1ccc(Sc2ccnc(Nc3ccc(N4CCOCC4)cc3)n2)cc1

- pIC50 [1]: 5.18
SMILES: COC(=O)c1cc(Nc2nccc(Sc3ccc(N)cc3)n2)ccc1NC1CCOCC1

- pIC50 [1]: 6.99
SMILES: CNC(=O)c1ccccc1Sc1ccnc(Nc2ccc(N3CCOCC3)cc2)n1

- pIC50 (BT-474): < 4.70
- pIC50 (MCF7): < 4.70
- pIC50 [1]: 7.34
- pIC50 (MDA-MB-231): 5.19
SMILES: c1cc(Sc2ccnc(Nc3ccc(N4CCOCC4)cc3)n2)c2cccnc2c1
